This is an account of results in ChEMBL document CHEMBL3102810, “Alkylamino derivatives of pyrazinamide: synthesis and antimycobacterial evaluation” (Bioorg Med Chem Lett, 2014).

By MIC is commonly meant the lowest concentration found to suppress growth.

≈ marks a conversion by molar mass, not a printed value. Calls of active or inactive are those of the source. No cut-off for these calls is given here.

For data set [1], the system named is Mycobacterium avium. Kind of data set: Antimycobacterial activity against pyrazinamide-resistant Mycobacterium avium CNCTC My 152/73 after 5 days by microplate alamar blue assay. The note with it: CNCTC My 152/73, 120 h. Format: functional. The gist of the method: (§1)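 Microplate alamar blue assay run at pH 5.6, using conditions optimized for pyrazinamide. Strains came from the Czech National Collection of Type Cultures. MIC was read in µg/mL and converted to µM using molecular weight.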
(Alamar Blue is a resazurin reagent that responds to reducing activity.)

Data set [2] in a line: Lipophilicity, log K of the compound by HPLC analysis. Format: physicochemical.
Data set [3] relates to Mycobacterium avium. The experiment in a line: Antimycobacterial activity against pyrazinamide-resistant Mycobacterium avium CNCTC My 80/72 after 5 days by microplate alamar blue assay. Format: functional. The note with it: CNCTC My 80/72, 120 h. In outline: as §1
The subject of data set [4] is Mycobacterium kansasii. Kind of data set: Antimycobacterial activity against pyrazinamide-resistant Mycobacterium kansasii CNCTC My 235/80 after 5 days by microplate alamar blue assay. Format: functional. The following applies: CNCTC My 235/80, 120 h. In outline:
as §1

The subject of data set [5] is Mycobacterium tuberculosis. The experiment in a line: Antimycobacterial activity against Mycobacterium tuberculosis H37Rv CNCTC My 331/88 after 5 days by microplate alamar blue assay. Format: functional. The following applies: H37Rv CNCTC My 331/88, 120 h. In outline:
as §1

Data set [6] concerns Trichophyton mentagrophytes. Kind of data set: Antifungal activity against Trichophyton mentagrophytes 445 after 72 to 120 hrs by microdilution broth method. Format: functional, organism-based.
Data set [7] deals with Lichtheimia corymbifera. The experiment in a line: Antifungal activity against Absidia corymbifera 272 after 72 to 120 hrs by microdilution broth method. Format: functional, organism-based. (In general: Broth dilution looks for growth in wells or tubes with falling amounts of substance.)
The subject of data set [8] is Aspergillus fumigatus. The experiment in a line: Antifungal activity against Aspergillus fumigatus 231 after 72 to 120 hrs by microdilution broth method. Format: functional, organism-based.
For data set [9], the system named is Nakaseomyces glabratus. Kind of data set: Antifungal activity against Candida glabrata 20/I after 72 to 120 hrs by microdilution broth method. Format: functional, organism-based.
Data set [10] relates to Trichosporon asahii. The experiment in a line: Antifungal activity against Trichosporon asahii 1188 after 72 to 120 hrs by microdilution broth method. Format: functional, organism-based.
Data set [11] relates to Pichia kudriavzevii. The experiment in a line: Antifungal activity against Candida krusei E28 after 72 to 120 hrs by microdilution broth method. Format: functional, organism-based.
The subject of data set [12] is Candida tropicalis. Kind of data set: Antifungal activity against Candida tropicalis 156 after 72 to 120 hrs by microdilution broth method. Format: functional, organism-based.
In data set [13] the test system is Candida albicans. The experiment in a line: Antifungal activity against Candida albicans ATCC 44859 after 72 to 120 hrs by microdilution broth method. Format: functional, organism-based.
Data set [14] concerns Trichophyton mentagrophytes. The experiment in a line: Antifungal activity against Trichophyton mentagrophytes after 72 to 120 hrs by microdilution broth method. Format: functional, organism-based.
Data set [15] relates to Staphylococcus epidermidis. The experiment in a line: Antibacterial activity against Staphylococcus epidermidis H 6966/08 after 48 hrs by microdilution broth method. Format: functional. The gist of the method:
(§2)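 Antibacterial screen with compound concentrations up to a highest level of 500 µM. Results expressed as MIC in µM.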

Data set [16] deals with Klebsiella pneumoniae. The experiment in a line: Antibacterial activity against ESBL positive Klebsiella pneumoniae J 14368/08 after 24 to 48 hrs by microdilution broth method. Format: functional, organism-based. The gist of the method:
as §2

The test system of data set [17] is Klebsiella pneumoniae. The experiment in a line: Antibacterial activity against Klebsiella pneumoniae D 11750/08 after 24 to 48 hrs by microdilution broth method. Format: functional, organism-based. The gist of the method: as §2
Data set [18] relates to Enterococcus sp. The experiment in a line: Antibacterial activity against Enterococcus sp. J 14365/08 after 24 to 48 hrs by microdilution broth method. Format: functional, organism-based. In outline: as §2
For data set [19], the system named is Staphylococcus epidermidis. Kind of data set: Antibacterial activity against methicillin-resistant Staphylococcus epidermidis H 5996/08 after 24 to 48 hrs by microdilution broth method. Format: functional, organism-based.
Data set [20] concerns Pseudomonas aeruginosa. Kind of data set: Antibacterial activity against Pseudomonas aeruginosa CCM 1961 after 24 to 48 hrs by microdilution broth method. Format: functional, organism-based. In outline: as §2
The test system of data set [21] is Escherichia coli. Kind of data set: Antibacterial activity against Escherichia coli CCM 4517 after 24 to 48 hrs by microdilution broth method. Format: functional, organism-based. In outline: as §2
The test system of data set [22] is Staphylococcus aureus. The experiment in a line: Antibacterial activity against Staphylococcus aureus CCM 4516/08 after 24 to 48 hrs by microdilution broth method. Format: functional, organism-based. The gist of the method: as §2
The test system of data set [23] is Staphylococcus epidermidis. Kind of data set: Antibacterial activity against Staphylococcus epidermidis H 6966/08 up to 500 uM after 24 to 48 hrs by microdilution broth method. Format: functional, organism-based. The gist of the method:
as §2

With `CCCCCCCNc1cncc(C(N)=O)n1`, the MIC was found to be 100 µg/mL (≈ 423 µM) in data set [1], 100 µg/mL (≈ 423 µM) in data set [3], 212 µM in data set [4] and 106 µM in [5]. Further, the “log K” value in [2] is 0.4273. Besides, the result in data set [6], in [7], in data set [8], in data set [9], in data set [10] and in data set [11] was inactive. The outcome in data set [12], in [13], in data set [14], in data set [15], in data set [16] and in data set [17] was inactive. The outcome in data set [18], in [19], in [20], in [21], in data set [22] and in data set [23] was inactive.

On to `CCCCCNc1cncc(C(N)=O)n1`, for which the MIC in data set [1] was greater than 100 µg/mL; in data set [3], greater than 100 µg/mL; in [4], greater than 100 µg/mL; in data set [5], 100 µg/mL. Besides, the “log K” value in [2] is recorded as -0.0095. The outcome in data set [6], in data set [7], in [8], in [9], in [10] and in data set [11] was inactive. Moreover, the outcome in [12], in data set [13], in [14], in [15], in [16] and in [17] was inactive. Also, the result in data set [18], in [19], in data set [20], in data set [21], in data set [22] and in data set [23] was inactive.

As for `CCCNc1cncc(C(N)=O)n1`, the MIC in data set [1], in data set [3], in data set [4] and in data set [5] was greater than 100 µg/mL in each case. The “log K” value in data set [2] is -0.4386. Also, the result in data set [6], in data set [7], in [8], in data set [9], in data set [10] and in data set [11] was inactive. For the same molecule, the outcome in data set [12], in data set [13], in data set [14], in data set [15], in data set [16] and in data set [17] was inactive. Besides, the outcome in data set [18], in [19], in data set [20], in [21], in [22] and in data set [23] was inactive.

Turning to `NC(=O)c1cnc(N)cn1`, the MIC in [1], in data set [3], in data set [4] and in data set [5] was greater than 100 µg/mL each time. The “log K” value in data set [2] is -0.7852. In addition, the outcome in data set [6], in data set [7], in data set [8], in [9], in [10] and in data set [11] was inactive. Besides, the outcome in data set [12], in data set [13], in data set [14], in data set [15], in data set [16] and in data set [17] was inactive. In addition, the outcome in data set [18], in data set [19], in data set [20], in [21], in [22] and in [23] was inactive.

With `NC(=O)c1cnc(NCCc2ccccc2)cn1`, the MIC in data set [1] is greater than 100 µg/mL; in data set [3] it was greater than 100 µg/mL; in [4], 100 µg/mL; in data set [5] it was 206 µM. Moreover, the “log K” value in data set [2] is reported as -0.0382. The outcome in data set [6], in data set [7], in data set [8], in data set [9], in data set [10] and in data set [11] was inactive. The outcome in [12], in [13], in data set [14], in data set [15], in data set [16] and in [17] was inactive. For the same molecule, the result in data set [18], in data set [19], in data set [20], in data set [21], in data set [22] and in [23] was inactive.

Consider `CCCNc1cnc(C(N)=O)cn1`, for which the MIC in data set [1], in [3], in [4] and in data set [5] was greater than 100 µg/mL throughout. For the same molecule, the “log K” value in data set [2] was -0.3878. The result in data set [6], in data set [7], in data set [8], in data set [9], in data set [10] and in data set [11] was inactive. The outcome in data set [12], in data set [13], in data set [14], in data set [15], in data set [16] and in [17] was inactive. Further, the outcome in [18], in data set [19], in data set [20], in data set [21], in data set [22] and in data set [23] was inactive.

For `NNC(=O)c1ccncc1` [ISONIAZID], the MIC stood at 6.25 µg/mL (≈ 45.6 µM) in data set [1], 12.5 µg/mL (≈ 91.1 µM) in data set [3], 11 µM in data set [4] and 3 µM in data set [5]. In data set [2], the “log K” value is reported as -0.7432.

Turning to `CNc1cncc(C(N)=O)n1`, the outcome in [6], in data set [7], in [8], in data set [9], in data set [10] and in data set [11] was inactive. In addition, the outcome in data set [12], in data set [13], in data set [14], in data set [15], in data set [16] and in data set [17] was inactive. Also, the outcome in data set [18], in [19], in data set [20], in data set [21], in data set [22] and in data set [23] was inactive.
